Measured values reported in ChEMBL document CHEMBL1124029, “Novel DNA groove binding alkylators: design, synthesis, and biological evaluation” (1988).

How the values were obtained:
[1] = tested on: Coxsackievirus B4; experiment: Minimum inhibitory concentration required to reduce virus induced cytopathogenicity by 50% against Coxsackie type B4 virus in HeLa cell cultures; assay type: functional; details: Enterovirus B
[2] = tested on: Coxsackievirus B4; experiment: Minimum inhibitory concentration required to reduce virus induced cytopathogenicity by 50% against Coxsackie type B4 virus in Vero B cell cultures; assay type: functional; details: Enterovirus B
[3] = tested on: FM3A; experiment: Inhibition of proliferation of Murine mammary carcinoma (FM3A) cells was measured; assay type: functional; details: Mus musculus, read-out: ID50 (the source's name)
[4] = tested on: Human alphaherpesvirus 2; experiment: Minimum inhibitory concentration required to reduce virus induced cytopathogenicity by 50% against herpes simplex-2 virus in rabbit primary kidney cell cultures; assay type: functional
[5] = tested on: Human alphaherpesvirus 1; experiment: Minimum inhibitory concentration required to reduce virus induced cytopathogenicity by 50% against herpes simplex-1 virus in rabbit primary kidney cell cultures; assay type: functional
[6] = tested on: L1210; experiment: Inhibition of proliferation of Murine Leukemia (L1210) cells was measured; assay type: functional; details: Mus musculus, read-out: ID50 (the source's name)
[7] = tested on: MOLT-4F; experiment: Inhibition of proliferation of Human T Lymphoblast (Molt/4F) cells was measured; assay type: functional; details: read-out: ID50 (the source's name)
[8] = tested on: NAMALVA; experiment: Inhibition of proliferation of Human B Lymphoblast (Namalva) cells was measured; assay type: functional; details: read-out: ID50 (the source's name)
[9] = tested on: P388; experiment: Percent inhibition of proliferation of Murine Leukemia (P388) cells was measured; assay type: functional, Mus musculus; set-up: concentration or dose not given beside the values
Summary of the method: (§1)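 Mouse leukemia L1210 cells were grown in McCoy's 5A medium and P388D1 cells in Fischer's medium, each with 10% fetal calf serum. Compounds were dissolved in water, or sonicated and given as a suspension if poorly soluble. Cells were seeded at 1×10^5 per well and grown 72 h at 37 °C in 5% CO2. Viability was read by MTT formazan optical density at 570 nm (reference 630 nm).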

[10] = Minimum inhibitory concentration required to reduce virus induced cytopathogenicity by 50% against para influenza virus in WI-38 cell cultures; assay type: functional
[11] = tested on: Poliovirus 1; experiment: Minimum inhibitory concentration required to reduce virus induced cytopathogenicity by 50% against polio type 1 virus in HeLa cell cultures; assay type: functional; details: Enterovirus C
[12] = tested on: Mammalian orthoreovirus 1; experiment: Minimum inhibitory concentration required to reduce virus induced cytopathogenicity by 50% against Reo-1 virus in WI-38 cell cultures; assay type: functional
[13] = tested on: Semliki Forest virus; experiment: Minimum inhibitory concentration required to reduce virus induced forest virus in Vero B cell cultures; assay type: functional
[14] = tested on: Sindbis virus; experiment: Minimum inhibitory concentration required to reduce virus induced cytopathogenicity by 50% against sindbis virus in Vero B cell cultures; assay type: functional
[15] = tested on: Vesicular stomatitis virus; experiment: Minimum inhibitory concentration required to reduce virus induced cytopathogenicity by 50% against Vesicular stomatitis virus in HeLa cell cultures; assay type: functional
[16] = tested on: Hepatoma cell line; experiment: Inhibition of proliferation of Human hepatoma cells was measured; assay type: functional; details: read-out: ID50 (the source's name)
[17] = (§2) Minimum cytotoxic concentration required to cause a microscopically detectable alteration of normal cell morphology; assay type: functional
[18] = tested on: Raji; experiment: Inhibition of proliferation of Human B Lymphoblast (Raji) cells was measured; assay type: functional; details: read-out: ID50 (the source's name)
[19] = tested on: L1210; experiment: Percent inhibition of proliferation of Murine Leukemia (L1210) cells was measured; assay type: functional, Mus musculus; set-up: concentration or dose not given beside the values; summary of the method: as §1
[20] = as §2; assay type: functional; remark: listed apart in the source
[21] = tested on: Human rhinovirus 1A; experiment: Minimum inhibitory concentration required to reduce virus induced cytopathogenicity by 50% against rhino-1A virus in WI-38 cell cultures; assay type: functional
[22] = tested on: rhinovirus A9; experiment: Minimum inhibitory concentration required to reduce virus induced cytopathogenicity by 50% against rhino-9 virus in WI-38 cell cultures; assay type: functional; details: Rhinovirus A

Row | Compound | MIC [1] [µg/mL] | MIC [2] [µg/mL] | IC50 [3] [µg/mL] | MIC [4] [µg/mL] | MIC [5] [µg/mL] | IC50 [6] [µg/mL] | IC50 [7] [µg/mL] | IC50 [8] [µg/mL] | Inhibition [9] [%] | MIC [10] [µg/mL] | MIC [12] [µg/mL] | MIC [13] [µg/mL] | MIC [14] [µg/mL] | MIC [15] [µg/mL] | MCC [17] [µg/mL] | IC50 [18] [µg/mL] | Inhibition [19] [%] | MCC [20] [µg/mL] | MIC [21] [µg/mL] | MIC [22] [µg/mL] | also measured
1 | Cl.Cn1cc(NC(=O)c2cc(NC(=O)CCl)cn2C)cc1C(=O)NCCC(=N)N | > 100 | > 100 | 13.3 | 70 | 70 | 8.7 | 28.7 | 5.3 | 38 | > 100 | > 100 | > 100 | > 100 | > 200 | ≥ 100 | 3.09 | 29 | – | – | – | MIC [11]: > 100 µg/mL; IC50 [16]: 3.63 µg/mL
2 | Cl.Cl.Cn1cc(NC(=O)c2cc(NC(=O)c3cc(NC=O)cn3C)cn2C)cc1C(=O)NCCC(=N)N | – | > 200 | 30.6 | 70 | 70 | 27.1 | 28.4 | 22.5 | – | > 200 | > 200 | > 200 | > 200 | > 100 | > 200 | 23.7 | – | > 200 | – | – | IC50 [16]: 54.7 µg/mL
3 | Cl.Cn1cc(NC(=O)c2cc(NC(=O)CF)cn2C)cc1C(=O)NCCC(=N)N | – | > 200 | ≥ 100 | 100 | 150 | 40.3 | 32.3 | 32.3 | 0 | > 40 | > 100 | > 200 | > 200 | 100 | > 200 | 33.1 | 0 | > 100 | > 200 | > 200 | –
4 | Cl.Cn1cc(NC(=O)c2cc(NC(=O)C(Cl)(Cl)Cl)cn2C)cc1C(=O)NCCC(=N)N | > 40 | > 100 | > 100 | > 100 | > 100 | 30.5 | 84.3 | – | 55 | > 100 | > 40 | > 100 | > 100 | > 40 | > 100 | 68.7 | 28 | > 200 | > 40 | > 40 | MIC [11]: > 40 µg/mL
5 | Cl.Cl.Cn1cc(NC(=O)c2cc(NC(=O)CNC(=N)N)cn2C)cc1C(=O)NCCC(=N)N [CONGOCIDINE] | – | > 200 | – | > 10 | > 10 | – | > 100 | – | – | > 100 | > 200 | > 200 | > 200 | > 10 | > 400 | – | – | – | – | – | IC50 [16]: 44.7 µg/mL
6 | Cl.Cn1cc(NC(=O)c2cc(NC(=O)C3CC3)cn2C)cc1C(=O)NCCC(=N)N | – | > 100 | > 100 | 40 | 20 | > 100 | 7.8 | – | 8 | > 100 | > 100 | > 100 | > 100 | > 100 | 100 | 26.7 | 3 | > 200 | > 40 | 20 | –
7 | Cl.Cn1cc(NC(=O)c2cc(NC(=O)CCCCl)cn2C)cc1C(=O)NCCC(=N)N | – | – | 74.1 | 150 | 300 | > 100 | > 100 | – | 0 | – | – | – | – | > 400 | > 200 | > 100 | 0 | > 200 | – | – | –
8 | CC[N+](CC)(CC)CC.Cn1cc(NC(=O)c2cc(NC(=O)C(Cl)Cl)cn2C)cc1C(=O)NCCC(=N)N.O=S(=O)([O-])O | > 100 | > 40 | > 100 | 70 | 70 | > 100 | 27.2 | – | 28 | > 100 | > 200 | > 100 | > 100 | > 200 | 200 | 24.1 | 13 | > 200 | 40 | 40 | MIC [11]: > 100 µg/mL
